The structures appear in SMILES notation. Activity calls are given as the source filed them.

Series [1] deals with Human immunodeficiency virus 1. Put plainly: Antiviral activity against wild type HIV1 NL4-3 infected in human TZM-bl cells assessed as reduction in viral replication after 48 hrs by bright Glo-luciferase reporter gene assay based BiCycle assay. It counts as functional, organism-based. The note with it: Human immunodeficiency virus 1, NL4-3, TZM-bl. In a few lines:
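BiCycle format: MT-2 cells infected with wild-type NL4-3 in the presence of compound dilutions. Virus produced in this first round was then quantified by infecting TZM-bl cells. IC50 was derived from the dose-response data.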

In series [2] the test system is Human immunodeficiency virus 1. Put plainly: Antiviral activity against HIV1 7400 harboring nucleoside reverse transcriptase M41L/D67N/M184V/L210W/T215Y mutant infected in human TZM-bl cells infected with supernatants from virus-infected human MT2 cells treated with compound for 72 hrs assessed as reduction in viral replication after 48 hrs by bright Glo-luciferase reporter gene assay. It counts as functional, organism-based. The note with it: Human immunodeficiency virus 1, 7400. The essentials: (§1)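 BiCycle assay: MT-2 cells infected with a drug-resistant HIV-1 strain in the presence of compound dilutions. Virus produced in this first round is then measured by infecting TZM-bl cells. The readout is IC50.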
A general note: A reporter such as luciferase makes a cellular process visible.

The subject of series [3] is Human immunodeficiency virus 1. As to the kind of experiment: Selectivity ratio of IC50 for HIV1 7400 harboring nucleoside reverse transcriptase M41L/D67N/M184V/L210W/T215Y mutant infected in human MT2 cells to IC50 for HIV1 NL4-3 infected in human MT2 cells. It counts as functional. In a few lines:
(§2)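 Fold change is the IC50 against the resistant strain divided by the IC50 against the wild-type NL4–3 reference. Both IC50 values come from the BiCycle assay (MT-2 infection, then TZM-bl readout of progeny virus).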

In series [4] the test system is Human immunodeficiency virus 1. As to the kind of experiment: Antiviral activity against wild-type HIV1 NL4-3 infected infected in human MT2 cells assessed as reduction in HIV1 integrated DNA at 5 uM and measured after 30 hrs post infection by Alu-LTR PCR protocol based method. Type of series: functional, organism-based. The essentials:
(§3)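 MT-2 cells were infected with NL4-3 at MOI 0.1 and incubated with test or reference agents at 20, 5 or 1 μM. Real-time PCR measured integrated HIV-1 DNA and intracellular and extracellular genomic HIV-1 RNA at 30 h post-infection. Levels are expressed as a percentage of the no-drug control culture.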

Series [5] relates to Human immunodeficiency virus 1. As to the kind of experiment: Antiviral activity against HIV1 11845 harboring integrase 140S/148H double mutant infected in human TZM-bl cells infected with supernatants from virus-infected human MT2 cells treated with compound for 72 hrs assessed as reduction in viral replication after 48 hrs by bright Glo-luciferase reporter gene assay. Type of series: functional, organism-based. The following applies: Human immunodeficiency virus 1, 11845. In a few lines: as §1

Series [6] concerns Human immunodeficiency virus 1. Put plainly: Antiviral activity against HIV1 7401 harboring nucleoside reverse transcriptase M41L/E44D/D67N/T69D/M184V/L210W/T215Y mutant infected in human TZM-bl cells infected with supernatants from virus-infected human MT2 cells treated with compound for 72 hrs assessed as reduction in viral replication after 48 hrs by bright Glo-luciferase reporter gene assay. It counts as functional, organism-based. The following applies: Human immunodeficiency virus 1, 7401. In a few lines:
as §1

The subject of series [7] is Human immunodeficiency virus 1. Put plainly: Antiviral activity against HIV1 11808 harboring protease L10F/K20T/V32I/L33F/I54V/G73S/I84V/L89V/L90M mutant infected in human TZM-bl cells infected with supernatants from virus-infected human MT2 cells treated with compound for 72 hrs assessed as reduction in viral replication after 48 hrs by bright Glo-luciferase reporter gene assay. The note with it: Human immunodeficiency virus 1, 11808. Type of series: functional, organism-based. In a few lines: as §1

The test system of series [8] is Human immunodeficiency virus 1. Put plainly: Antiviral activity against HIV1 12465 harboring protease M46I/I54V/Q58E/T74P/V82L/L90M mutant infected in human TZM-bl cells infected with supernatants from virus-infected human MT2 cells treated with compound for 72 hrs assessed as reduction in viral replication after 48 hrs by bright Glo-luciferase reporter gene assay. Type of series: functional, organism-based. The following applies: Human immunodeficiency virus 1, 12465. In a few lines: as §1

The test system of series [9] is Human immunodeficiency virus 1. As to the kind of experiment: Antiviral activity against wild-type HIV1 NL4-3 infected infected in human MT2 cells assessed as reduction in extracellular RNA at 5 uM and measured after 30 hrs post infection by Alu-LTR PCR protocol based method. It counts as functional, organism-based. In a few lines: as §3
Series [10] concerns Human immunodeficiency virus 1. As to the kind of experiment: Selectivity ratio of IC50 for HIV1 11808 harboring protease L10F/K20T/V32I/L33F/I54V/G73S/I84V/L89V/L90M mutant infected in human MT2 cells to IC50 for HIV1 NL4-3 infected in human MT2 cells. Type of series: functional. The essentials: as §2
For series [11], the system named is Human immunodeficiency virus 1. As to the kind of experiment: Selectivity ratio of IC50 for HIV1 7401 harboring nucleoside reverse transcriptase M41L/E44D/D67N/T69D/M184V/L210W/T215Y mutant infected in human MT2 cells to IC50 for HIV1 NL4-3 infected in human MT2 cells. Type of series: functional. In a few lines: as §2
In series [12] the test system is Human immunodeficiency virus 1. As to the kind of experiment: Selectivity ratio of IC50 for HIV1 12465 harboring protease M46I/I54V/Q58E/T74P/V82L/L90M mutant infected in human MT2 cells to IC50 for HIV1 NL4-3 infected in human MT2 cells. Type of series: functional. The essentials:
as §2

Series [13] relates to Human immunodeficiency virus 1. Put plainly: Selectivity ratio of IC50 for HIV1 11845 harboring integrase 140S/148H double mutant mutant infected in human MT2 cells to IC50 for HIV1 NL4-3 infected in human MT2 cells. It counts as functional. In a few lines: as §2
Series [14] concerns Human immunodeficiency virus 1. Put plainly: Antiviral activity against wild-type HIV1 NL4-3 infected infected in human MT2 cells assessed as reduction in HIV1 extracellular genomic RNA level at 5 uM and measured after 30 hrs post infection by TaqMan probe based RT-PCR analysis. It counts as functional, organism-based. The essentials: as §3
Background: In qPCR the cycle at which signal appears reflects the starting amount.

Series [15] relates to Human immunodeficiency virus 1. As to the kind of experiment: Selectivity ratio of IC50 for HIV1 12231 harboring non-nucleoside reverse transcriptase 103N/179F/181C mutant infected in human MT2 cells to IC50 for HIV1 NL4-3 infected in human MT2 cells. It counts as functional. The essentials:
as §2

Series [16] relates to Human immunodeficiency virus 1. As to the kind of experiment: Antiviral activity against wild-type HIV1 NL4-3 infected infected in human MT2 cells assessed as reduction in HIV1 intracellular genomic RNA level at 5 uM and measured after 30 hrs post infection by TaqMan probe based RT-PCR analysis. It counts as functional, organism-based. In a few lines:
as §3

The nature of series [17]: Inhibition of synthesized Nucleocapsid protein (11 to 55 residues) assessed as reduction in NC-induced cTAR DNA destabilization pre-treated with cTAR and Nucleocapsid (11-55) for 15 mins followed by compound addition at 10 uM by spectroflurometry relative to control. In a few lines: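 NC chaperone inhibition assay: fluorescence monitoring of NC-induced destabilization of cTAR DNA labelled with Alexa488 at the 5′ end and Dabcyl quencher at the 3′ end. Compound is tested at 10 μM.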

Series [18] is described as follows: Selectivity index, ratio of TD50 for cytotoxicity aginst human PBMC cells to IC50 for antiviral activity against wild type HIV1 NL4-3 infected in human TZM-bl cells assessed as reduction in viral replication after 48 hrs by bright Glo-luciferase reporter gene assay based BiCycle assay. It counts as toxicity, cell-based. The following applies: read-out: Selectivity Index. The essentials: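 SI calculated as TD50 from the PBMC MTS assay divided by IC50 from the BiCycle antiviral assay (MT-2 infection followed by TZM-bl read-out).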

In series [19] the test system is Human immunodeficiency virus 1. Put plainly: Antiviral activity against HIV1 12231 harboring non-nucleoside reverse transcriptase 103N/179F/181C mutant infected in human TZM-bl cells infected with supernatants from virus-infected human MT2 cells treated with compound for 72 hrs assessed as reduction in viral replication after 48 hrs by bright Glo-luciferase reporter gene assay. Type of series: functional, organism-based. The following applies: Human immunodeficiency virus 1, 12231. In a few lines: as §1

Series [20] is described as follows: Cytotoxicity against human PBMC cells assessed as reduction in cell viability after 7 days by MTS assay. It counts as cell-based. The following applies: read-out: TD50. In a few lines: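 Cytotoxicity in peripheral blood mononuclear cells by MTS assay, giving TD50. Only compounds that met the BiCycle IC50 ≤ 5 μM criterion and were positive in the NC inhibition assay were tested.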
(In general: Tetrazolium dyes change colour on reduction, which living cells bring about.)

Series [21] concerns Human immunodeficiency virus 1. Put plainly: Antiviral activity against HIV1 12229 harboring non-nucleoside reverse transcriptase L100I/K103N/H221Y mutant infected in human TZM-bl cells infected with supernatants from virus-infected human MT2 cells treated with compound for 72 hrs assessed as reduction in viral replication after 48 hrs by bright Glo-luciferase reporter gene assay. It counts as functional, organism-based. The note with it: Human immunodeficiency virus 1, 12229. The essentials: as §1

Series [22] relates to Human immunodeficiency virus 1. Put plainly: Selectivity ratio of IC50 for HIV1 12229 harboring non-nucleoside reverse transcriptase L100I/K103N/H221Y mutant infected in human MT2 cells to IC50 for HIV1 NL4-3 infected in human MT2 cells. It counts as functional. In a few lines:
as §2

The test system of series [23] is Human immunodeficiency virus 1. As to the kind of experiment: Antiviral activity against wild-type HIV1 NL4-3 infected in human TZM-bl cells treated with compound assessed as reduction in viral replication after 48 hrs by bright Glo-luciferase reporter gene assay based monocycle assay. The note with it: Human immunodeficiency virus 1, NL4-3.
In series [24] the test system is Human immunodeficiency virus 1. As to the kind of experiment: Antiviral activity against wild-type HIV1 NL4-3 infected infected in human MT2 cells assessed as reduction in extracellular RNA at 1 uM and measured after 30 hrs post infection by Alu-LTR PCR protocol based method. Type of series: functional, organism-based. In a few lines: as §3
The test system of series [25] is Human immunodeficiency virus 1. As to the kind of experiment: Antiviral activity against wild-type HIV1 NL4-3 infected infected in human MT2 cells assessed as reduction in intracellular RNA at 1 uM and measured after 30 hrs post infection by Alu-LTR PCR protocol based method. Type of series: functional, organism-based. In a few lines:
as §3

The IC50 is the point on the concentration scale where inhibition reaches its midpoint. For orientation: inhibition means the drop in the measured response relative to a control, in per cent. With `Nc1nc(CCOC(=O)c2ccc(COc3ccccc3-c3csc(N)n3)cc2)cs1.O=C(O)C(F)(F)F.O=C(O)C(F)(F)F`, the 50% inhibitory concentration (IC50) in series [1] is 300 nM; in series [2] it was 100 nM; in series [5], 700 nM; in series [6], 500 nM; in [7], 1100 nM; in series [8], 400 nM. For the same molecule, the IC50 in series [19] came to 700 nM; in series [21], 300 nM; in series [23], 1200 nM. The “Ratio IC50” value in [3] was found to be 0.4; in series [10], 3.6; in series [11], 1.5; in series [12], 1.2; in series [13], 2.3; in series [15] it was 2.2. The “Ratio IC50” value in series [22] is on record as 1. The result in [4] was inactive. The outcome in series [9], in series [14] and in [16] was Active. Also, in series [17], the inhibition worked out at 18%. The selectivity ratio at 48 h in series [18] was determined as 53. Also, the CC50 at 168 h in series [20] is 16000 nM.

`CC(C)CN(C[C@@H](O)[C@H](Cc1ccccc1)NC(=O)O[C@H]1CO[C@H]2OCC[C@H]21)S(=O)(=O)c1ccc(N)cc1`: the outcome in [24] was Active. Further, the result in series [25] was inactive.
